Measured values reported in ChEMBL document CHEMBL1275477, “Discovery and characterization of QPT-1, the progenitor of a new class of bacterial topoisomerase inhibitors” (Antimicrob Agents Chemother, 2008).
In brackets after ≈: the same amount, converted by molar mass.

Tests used:
Staphylococcus aureus [1] = test: Antibacterial activity against methicillin-susceptible Staphylococcus aureus UC9218 by broth microdilution method; type: functional
Procedure, shortened: (§1)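 Broth microdilution MIC following National Committee for Clinical Laboratory Standards methods. Plasmid-borne GyrB in transformed S. aureus strains was overexpressed by adding 100 ng/ml doxycycline.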

Staphylococcus aureus [2] = test: Antibacterial activity against Staphylococcus aureus UC9218 by broth microdilution method in presence of 25% serum; type: functional; procedure, shortened: as §1
Staphylococcus aureus [3] = test: Antibacterial activity against Staphylococcus aureus UC9218 by broth microdilution method in presence of 50% serum; type: functional; procedure, shortened: as §1
Staphylococcus aureus [4] = test: Antibacterial activity against methicillin and ciprofloxacin-resistant Staphylococcus aureus UC12673 by broth microdilution method; type: functional; procedure, shortened: as §1
Staphylococcus aureus [5] = test: Antibacterial activity against methicillin-resistant Staphylococcus aureus UC9213 by broth microdilution method; type: functional; procedure, shortened: as §1
Staphylococcus aureus [6] = test: Antibacterial activity against Staphylococcus aureus RN4220 by broth microdilution method; type: functional; procedure, shortened: as §1
Staphylococcus aureus [7] = test: Antibacterial activity against norA-deficient Staphylococcus aureus RN4220 by broth microdilution method; type: functional; procedure, shortened: as §1
[8] = tested on: Staphylococcus epidermidis; test: Antibacterial activity against methicillin and ciprofloxacin-resistant Staphylococcus epidermidis UC12084 by broth microdilution method; type: functional; procedure, shortened: as §1
Streptococcus pneumoniae [9] = test: Antibacterial activity against Streptococcus pneumoniae UC9912 by broth microdilution method; type: functional; procedure, shortened: as §1
Streptococcus pneumoniae [10] = test: Antibacterial activity against Streptococcus pneumoniae UC15142 by broth microdilution method; type: functional; procedure, shortened: as §1
Streptococcus pyogenes = test: Antibacterial activity against Streptococcus pyogenes UC152 by broth microdilution method; type: functional; procedure, shortened: as §1
Enterococcus faecalis = test: Antibacterial activity against Enterococcus faecalis UC9217 by broth microdilution method; type: functional; procedure, shortened: as §1
Enterococcus faecium = test: Antibacterial activity against Enterococcus faecium UC12712 by broth microdilution method; type: functional; procedure, shortened: as §1
Haemophilus influenzae [11] = test: Antibacterial activity against Haemophilus influenzae UC30063 by broth microdilution method; type: functional; procedure, shortened: as §1
Haemophilus influenzae [12] = test: Antibacterial activity against acrAB-deficient Haemophilus influenzae 31809 by broth microdilution method; type: functional; procedure, shortened: as §1
Moraxella catarrhalis = test: Antibacterial activity against Moraxella catarrhalis UC3067 by broth microdilution method; type: functional; procedure, shortened: as §1
Escherichia coli [13] = test: Antibacterial activity against Escherichia coli UC6674 by broth microdilution method; type: functional; procedure, shortened: as §1
Escherichia coli [14] = test: Antibacterial activity against acrAB-deficient Escherichia coli UC31701 by broth microdilution method; type: functional; procedure, shortened: as §1
Escherichia coli [15] = test: Antibacterial activity against tolC-deficient Escherichia coli UC31708 by broth microdilution method; type: functional; procedure, shortened: as §1
Staphylococcus aureus [16] = test: Antimicrobial activity against Staphylococcus aureus 286607-R1 by broth microdilution method; type: functional; procedure, shortened: as §1
Staphylococcus aureus [17] = test: Antimicrobial activity against Staphylococcus aureus 286607-R1 harboring wild type gyrB by broth microdilution method; type: functional; procedure, shortened: as §1
Staphylococcus aureus [18] = test: Antimicrobial activity against Staphylococcus aureus RN4220 expressing gyrB D437N mutant gene by broth microdilution method; type: functional; procedure, shortened: as §1
Staphylococcus aureus [19] = test: Antimicrobial activity against methicillin-resistant Staphylococcus aureus SUAR 1015-01 harboring gyrA S84L, parC S80F and parE S189R mutant gene by broth microdilution method; type: functional; procedure, shortened: as §1
Staphylococcus aureus [20] = test: Antimicrobial activity against Staphylococcus aureus COL harboring gyrB V28A mutant gene by broth microdilution method; type: functional; procedure, shortened: as §1
Staphylococcus aureus [21] = test: Antimicrobial activity against Staphylococcus aureus MW2 harboring parC R400C mutant gene by broth microdilution method; type: functional; procedure, shortened: as §1
Staphylococcus aureus [22] = test: Antimicrobial activity against Staphylococcus aureus USA200 harboring […] S84L and parC R400C mutant gene by broth microdilution method; type: functional; procedure, shortened: as §1
Staphylococcus aureus [23] = test: Antibacterial activity against Staphylococcus aureus ATCC 29213 by broth microdilution method; type: functional; procedure, shortened: as §1
Staphylococcus aureus [24] = test: Antibacterial activity against ciprofloxacin-resistant Staphylococcus aureus ATCC 29213 by broth microdilution method; type: functional; procedure, shortened: as §1
Staphylococcus aureus [25] = test: Antibacterial activity against quinoline pyrimidine trione-resistant Staphylococcus aureus ATCC 29213 by broth microdilution method; type: functional; procedure, shortened: as §1
Staphylococcus aureus [26] = test: Antibacterial activity against methicillin-susceptible Staphylococcus aureus by broth microdilution method; type: functional; procedure, shortened: as §1
Staphylococcus aureus [27] = test: Antibacterial activity against methicillin-resistant Staphylococcus aureus by broth microdilution method; type: functional; procedure, shortened: as §1
Staphylococcus aureus [28] = test: Antibacterial activity against ciprofloxacin-resistant Staphylococcus aureus by broth microdilution method; type: functional; procedure, shortened: as §1
Streptococcus pneumoniae [29] = test: Antibacterial activity against Streptococcus pneumoniae by broth microdilution method; type: functional; procedure, shortened: as §1
Streptococcus pneumoniae [30] = test: Antibacterial activity against ciprofloxacin-resistant Streptococcus pneumoniae by broth microdilution method; type: functional; procedure, shortened: as §1
[31] = Inhibition of Escherichia coli DNA gyrase by gel electrophoresis
[32] = Inhibition of Escherichia coli DNA topoisomerase 4 by gel electrophoresis
[33] = Inhibition of human DNA topoisomerase 4 by gel electrophoresis
Staphylococcus aureus [34] = test: Antibacterial activity against methicillin-resistant Staphylococcus aureus UC9213 in orally dosed lethal systemic CF-1 mouse infection model; type: functional; conditions: UC9213, po
Procedure, shortened: (§2)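 Lethal systemic infection in female CF-1 mice (20 g), infected intraperitoneally with enough bacteria to kill 90–100% of untreated mice. Thawed cultures were suspended in brain heart infusion broth with 4% (wt/vol) dried brewer's yeast. Drug given orally or subcutaneously at 1 and 5 h postinfection, at five or more dose levels, six mice per level. Survival followed for 1 week; ED50 by probit analysis.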

Staphylococcus aureus [35] = test: Antibacterial activity against methicillin-resistant Staphylococcus aureus UC9213 infected in subcutaneously dosed lethal systemic CF-1 mouse infection model; type: functional; conditions: UC9213, sc; procedure, shortened: as §2
Mus musculus = test: Toxicity in lethal systemic CF-1 mouse infection model assessed as adverse effects at 200 mg/kg, po; type: organism-based; parameters: dose 200 mg/kg, route oral; conditions: in vivo
[36] = Half life in lethal systemic CF-1 mouse infection model at 21.6 mg/kg, iv; type: ADME, organism-based; parameters: dose 21.6 mg/kg, route intravenous; conditions: in vivo
Procedure, shortened: (§3)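 Mouse pharmacokinetics: single dose in 0.2 ml, given orally (pH 4.5 acetate-buffered 20% DMSO–methylcellulose suspension) or intravenously (20% hydroxypropyl beta-cyclodextrin, pH 7 phosphate buffer). Plasma sampled to 480 min: iv at 0, 2, 15, 30, 60, 120, 240, 480 min; oral at 0, 20, 30, 60, 120, 240, 360, 480 min. Three mice per time point; mean concentration–time data analysed noncompartmentally.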

[37] = Cmax in lethal systemic CF-1 mouse infection model at 21.6 mg/kg, iv; type: ADME, organism-based; parameters: dose 21.6 mg/kg, route intravenous; conditions: in vivo; procedure, shortened: as §3
[38] = AUC (0 to infinity) in lethal systemic CF-1 mouse infection model at 21.6 mg/kg, iv; type: ADME, organism-based; parameters: time infinity, dose 21.6 mg/kg, route intravenous; conditions: in vivo; procedure, shortened: as §3
[39] = Volume of distribution at steady state in lethal systemic CF-1 mouse infection model at 21.6 mg/kg, iv; type: ADME, organism-based; parameters: dose 21.6 mg/kg, route intravenous; conditions: in vivo, read-out: Vdss
[40] = Clearance in lethal systemic CF-1 mouse infection model at 21.6 mg/kg, iv; type: ADME, organism-based; parameters: dose 21.6 mg/kg, route intravenous; conditions: in vivo; procedure, shortened: as §3
[41] = Half life in lethal systemic CF-1 mouse infection model at 20.3 mg/kg, po; type: ADME, organism-based; parameters: dose 20.3 mg/kg, route oral; conditions: in vivo; procedure, shortened: as §3
[42] = Cmax in lethal systemic CF-1 mouse infection model at 20.3 mg/kg, po; type: ADME, organism-based; parameters: dose 20.3 mg/kg, route oral; conditions: in vivo; procedure, shortened: as §3
[43] = AUC (0 to infinity) in lethal systemic CF-1 mouse infection model at 20.3 mg/kg, po; type: ADME, organism-based; parameters: dose 20.3 mg/kg, route oral, time infinity; conditions: in vivo; procedure, shortened: as §3
[44] = Tmax in lethal systemic CF-1 mouse infection model at 20.3 mg/kg, po; type: ADME, organism-based; parameters: dose 20.3 mg/kg, route oral; conditions: in vivo; procedure, shortened: as §3
[45] = Oral bioavailability in lethal systemic CF-1 mouse infection model at 20.3 mg/kg, po; type: ADME, organism-based; conditions: in vivo; procedure, shortened: as §3

Work on `CC1CN2c3ccc([N+](=O)[O-])cc3CC3(C(=O)NC(=O)NC3=O)C2C(C)O1` (racemic) yielded an MIC (Staphylococcus aureus [1]) of 1 µg/mL (≈ 2.67 µM), an MIC (Staphylococcus aureus [2]) of 2 µg/mL and an MIC (Staphylococcus aureus [3]) of 4 µg/mL. It also gave an MIC (Staphylococcus aureus [4]) of 1 µg/mL (≈ 2.67 µM), an MIC (Staphylococcus aureus [5]) of 1 µg/mL (≈ 2.67 µM) and an MIC (Staphylococcus aureus [6]) of 1 µg/mL (≈ 2.67 µM). The MIC (Staphylococcus aureus [7]) was 1 µg/mL (≈ 2.67 µM), the MIC [8] was 1 µg/mL (≈ 2.67 µM) and the MIC (Streptococcus pneumoniae [9]) was 4 µg/mL (≈ 10.7 µM). It also gave an MIC (Streptococcus pneumoniae [10]) of 4 µg/mL (≈ 10.7 µM), an MIC (Streptococcus pyogenes) of 2 µg/mL (≈ 5.34 µM) and an MIC (Enterococcus faecalis) of 4 µg/mL (≈ 10.7 µM). For the same molecule, the MIC (Enterococcus faecium) was 8 µg/mL (≈ 21.4 µM), the MIC (Haemophilus influenzae [11]) was 0.5 µg/mL (≈ 1.34 µM) and the MIC (Haemophilus influenzae [12]) was < 0.06 µg/mL. The MIC (Moraxella catarrhalis) was 2 µg/mL (≈ 5.34 µM), the MIC (Escherichia coli [13]) was 4 µg/mL (≈ 10.7 µM) and the MIC (Escherichia coli [14]) was 0.125 µg/mL (≈ 0.334 µM). For the same molecule, the MIC (Escherichia coli [15]) was < 0.06 µg/mL, the MIC (Staphylococcus aureus [16]) was 16 µg/mL (≈ 42.7 µM) and the MIC (Staphylococcus aureus [17]) was 4 µg/mL (≈ 10.7 µM). The MIC (Staphylococcus aureus [18]) was 1 µg/mL (≈ 2.67 µM), the MIC (Staphylococcus aureus [19]) was 0.5 µg/mL (≈ 1.34 µM) and the MIC (Staphylococcus aureus [20]) was 1 µg/mL (≈ 2.67 µM). For the same molecule, the MIC (Staphylococcus aureus [21]) was 1 µg/mL (≈ 2.67 µM), the MIC (Staphylococcus aureus [22]) was 1 µg/mL (≈ 2.67 µM) and the MIC (Staphylococcus aureus [23]) was 1 µg/mL (≈ 2.67 µM). The MIC (Staphylococcus aureus [24]) was 1 µg/mL (≈ 2.67 µM), the MIC (Staphylococcus aureus [25]) was 8 µg/mL (≈ 21.4 µM) and the MIC50 (Staphylococcus aureus [26]) was 1 µg/mL (≈ 2.67 µM). For the same molecule, the MIC90 (Staphylococcus aureus [26]) was 1 µg/mL (≈ 2.67 µM), the MIC (Staphylococcus aureus [27]) was 1 µg/mL (≈ 2.67 µM) and the MIC50 (Staphylococcus aureus [27]) was 1 µg/mL (≈ 2.67 µM). The MIC90 (Staphylococcus aureus [27]) was 2 µg/mL (≈ 5.34 µM), the MIC50 (Staphylococcus aureus [28]) was 1 µg/mL (≈ 2.67 µM) and the MIC90 (Staphylococcus aureus [28]) was 1 µg/mL (≈ 2.67 µM). The MIC50 (Streptococcus pneumoniae [29]) was 4 µg/mL (≈ 10.7 µM), the MIC90 (Streptococcus pneumoniae [29]) was 8 µg/mL (≈ 21.4 µM) and the MIC50 (Streptococcus pneumoniae [30]) was 4 µg/mL (≈ 10.7 µM). It also gave an MIC90 (Streptococcus pneumoniae [30]) of 8 µg/mL (≈ 21.4 µM), an IC50 [31] of 9 µM and an IC50 [32] of 30 µM. The IC50 [33] was 200 µM, the ED50 (Staphylococcus aureus [34]) was 19.5 mg/kg and the ED50 (Staphylococcus aureus [35]) was 12.5 mg/kg. For the same molecule, the Activity (Mus musculus) was “Non-toxic”, the half-life [36] was 1.22 h and the Cmax [37] was 15700 ng/mL. It also gave an AUC(0-inf) [38] of 31000 ng·h/mL, a Vd [39] of 0.623 L/kg and a clearance [40] of 11.6 mL/min/kg. For the same molecule, the half-life [41] was 0.927 h, the Cmax [42] was 15700 ng/mL and the AUC(0-inf) [43] was 27600 ng·h/mL. The Tmax [44] was 1 h and the bioavailability [45] was 94.7%.
